Results: ChEMBL document CHEMBL1240369, “Antiviral efficacy of the novel compound BIT225 against HIV-1 release from human macrophages” (Antimicrob Agents Chemother, 2010)
The source made the active and inactive calls. The rule behind the calls is not given here.

Key:
[1] = tested on: Human immunodeficiency virus 1; assay: Inhibition of HIV1 Vpu ion channel activity
Method in brief: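 Planar lipid bilayer of POPE:POPC (50:50) in n-decane, with 50 mM KCl in 10 mM MES […] in both chambers. Synthetic Vpu peptide (150 ng) was added to cis and trans sides with stirring. K+ current appeared at −100 mV and was recorded at −40 mV, filtered at 1 kHz. Mean currents were taken over 10–30 s before and after compound (40 μM).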

[2] = Cytotoxicity against human TZM-bl cells assessed as cell viability up to 20 uM by MTT assay; format: cell-based
[3] = (§1) Inhibition of Vpu ion channel in HIV1 Ba-L in human MDM assessed as inhibition of vrius release; parameters: species or system Human immunodeficiency virus 1
Method in brief: (§2)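 Day 14 MDM were infected with HIV-1 Ba-L for 3 h, washed three times and cultured with compound from 10 to 0 μM (0 μM containing matched DMSO). Day 7 supernatants were assayed for RT activity and converted to percent of virus control. EC50 came from nonlinear regression; n = 6 experiments, each in triplicate.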

[4] = tested on: Human immunodeficiency virus 1; assay: as §1; method in brief: as §2
[5] = Inhibition of Vpu ion channel in HIV1 92TH001 in human MDM assessed as inhibition of vrius release; parameters: species or system Human immunodeficiency virus 1
[6] = Inhibition of Vpu ion channel in HIV1 5705.72 in human MDM assessed as inhibition of vrius release; parameters: species or system Human immunodeficiency virus 1
[7] = Selectivity index, ratio of TC50 for human MDM cells to EC50 for HIV1 92TH001 infected in human MDM cells; format: toxicity, cell-based; details: read-out: Selectivity Index
[8] = Selectivity index, ratio of TC50 for human MDM cells to EC50 for HIV1 1064.52 infected in human MDM cells; format: toxicity, cell-based; details: read-out: Selectivity Index
MDM [9] = assay: Inhibition of Vpu ion channel in 0.01 MOI HIV1 Ba-L infected in 10 days differentiated human MDM cells assessed as number of gag copy; format: cell-based; details: Human immunodeficiency virus 1
Method in brief: (§3)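 MDM differentiated for 7, 10 or 14 days were infected with HIV-1 Ba-L across a range of MOIs, washed three times with PBS and cultured 7 days with 10 μM compound or equal-volume DMSO. On day 7 postinfection, supernatant RT activity was measured (and infectivity on TZM-bl cells). Cell lysates went to real-time PCR for LTR-gag DNA, normalised to albumin copies.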

MDM [10] = assay: Inhibition of Vpu ion channel in 0.01 MOI HIV1 Ba-L infected in 14 days differentiated human MDM cells assessed as number of gag copy; format: cell-based; details: Human immunodeficiency virus 1; method in brief: as §3
MDM [11] = assay: Inhibition of Vpu ion channel in 0.05 MOI HIV1 Ba-L infected in 10 days differentiated human MDM cells assessed as number of gag copy; format: cell-based; details: Human immunodeficiency virus 1; method in brief: as §3
MDM [12] = assay: Inhibition of Vpu ion channel in 0.001 to 0.01 MOI HIV1 Ba-L infected in 10 days differentiated human MDM cells assessed as viral inhibition by RT assay; format: cell-based; details: Human immunodeficiency virus 1; method in brief: as §3
MDM [13] = assay: Inhibition of Vpu ion channel in 0.01 MOI HIV1 Ba-L infected in 10 days differentiated human MDM cells assessed as viral inhibition by TZM-bl infectivity assay; format: cell-based; details: Human immunodeficiency virus 1; method in brief: as §3
MDM [14] = assay: Inhibition of Vpu ion channel in 0.001 MOI HIV1 Ba-L infected in 10 days differentiated human MDM cells assessed as viral inhibition by TZM-bl infectivity assay; format: cell-based; details: Human immunodeficiency virus 1; method in brief: as §3
MDM [15] = assay: Inhibition of Vpu ion channel in 0.001 MOI HIV1 Ba-L infected in 14 days differentiated human MDM cells assessed as viral inhibition by TZM-bl infectivity assay; format: cell-based; details: Human immunodeficiency virus 1; method in brief: as §3
MDM [16] = assay: Inhibition of Vpu ion channel in 0.05 MOI HIV1 Ba-L acutely infected in 14 days differentiated human MDM cells assessed as reverse transcriptase activity after 21 days relative to control; format: cell-based; details: Human immunodeficiency virus 1
Method in brief: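 Day 14 MDM were acutely infected with HIV-1 Ba-L at MOI 0.05 for 3 h, washed three times with PBS, then cultured a further 7 days in DMEM10+ with 10 μM compound or equal DMSO. Virus release was measured as supernatant RT activity on day 21 of culture, relative to DMSO controls.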

MDM [17] = assay: Inhibition of Vpu ion channel in 0.05 MOI HIV1 Ba-L chronically infected in 14 days differentiated human MDM cells assessed as viral inhibition measured after treatment at 11 th day postinfection; format: cell-based; details: Human immunodeficiency virus 1
MDM [18] = assay: Inhibition of Vpu ion channel activity in 0.05 MOI HIV1 Ba-L chronically infected in 7-14 days differentiated human MDM cells assessed as viral inhibition measured after 7 days; format: cell-based; details: Human immunodeficiency virus 1
Method in brief: (§4)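 Day 14 MDM from 3 seronegative donors were infected with HIV-2, or with HIV-1 Ba-L as a positive control, at MOI 0.05 for 7 days. Cells were then washed free of extracellular virus and cultured ± 10 μM compound for a further 7 days. Day 28 supernatants were assayed for RT activity by chemiluminescent ELISA, with recombinant RT as the standard.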

[19] = tested on: Human immunodeficiency virus 2; assay: Antiviral activity against 0.05 MOI HIV2 chronically infected in 7-14 days differentiated human MDM cells assessed as viral inhibition measured after 7 days; format: functional, organism-based; method in brief: as §4
[20] = tested on: Human immunodeficiency virus 2; assay: Antiviral activity against 0.05 MOI HIV2 noncytopathic strain chronically infected in 7-14 days differentiated human MDM cells assessed as viral inhibition measured after 7 days; format: functional
Method in brief: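 Day 14 MDM from three seronegative donors were infected at MOI 0.05 for 7 days, then washed free of extracellular virus. Cultures then ran a further 7 days with or without 10 μM BIT225, from day 21. Day 28 supernatants were assayed by RT activity ELISA. Percent inhibition was taken versus untreated controls, as mean of three donors.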

[21] = tested on: Human immunodeficiency virus 1; assay: Antiviral activity against HIV1 Ba-L in human MDM assessed as inhibition integration of virus to host cell genome at 10 nM; format: functional, organism-based
[22] = tested on: Human immunodeficiency virus 1; assay: Antiviral activity against HIV1 Ba-L in 14 days differentiated human MDM assessed as decrease in intracellular p24 level at 10 uM after 7 days by Western blot analysis; format: functional, organism-based
Method in brief: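 Day 14 MDM were chronically infected with HIV-1 Ba-L, then given 10 μM compound or DMSO and harvested on day 28. Lysates with equal total protein (checked by β-actin) were run on a 10% polyacrylamide gel and blotted to nitrocellulose. Blots were probed with HIV-1-seropositive human serum, then HRP anti-human IgG.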

MT2 [23] = assay: Inhibition of Vpu ion channel in 0.05 MOI HIV1 infected in MT2 cells assessed as viral inhibition measured after 7 days by […]; details: Human immunodeficiency virus 1
PBMC [24] = assay: Inhibition of Vpu ion channel in 0.05 MOI HIV1 NL4-3 infected in human PBMC cells assessed as viral inhibition measured after 7 days by […]; details: Human immunodeficiency virus 1
MT2 [25] = assay: Inhibition of Vpu ion channel in 0.05 MOI HIV1 NL4-3 infected in MT2 cells assessed as viral inhibition measured at 10 uM after 7 days by […]; details: Human immunodeficiency virus 1
PBMC [26] = assay: Inhibition of Vpu ion channel in 0.05 MOI HIV1 NL4-3 infected in human PBMC cells assessed as viral inhibition measured at 5 uM after 7 days by […]; details: Human immunodeficiency virus 1

Cn1cc(-c2cccc3cc(C(=O)NC(=N)N)ccc23)cn1
Activity [1]: 40 µM | Activity [2]: Non-toxic | EC50 [3]: 2250 nM | Activity [4]: Dose-dependent effect | EC50 [5]: 1500 nM | EC50 [6]: 5100 nM | selectivity ratio [7]: 140 | selectivity ratio [8]: 61.9 | Activity (MDM [9]): 1380 | Activity (MDM [10]): 98 | Activity (MDM [11]): Active | inhibition (MDM [12]): 82% | inhibition (MDM [13]): 90.4% | inhibition (MDM [14]): 98.1% | inhibition (MDM [15]): 90.3% | Activity (MDM [16]): < 6 U/ml | inhibition (MDM [17]): 86.3% | inhibition (MDM [18]): 66.6% | Activity [19]: inactive | inhibition (INH) [20]: 13.4% | Activity [21]: Active | Activity [22]: Active | inhibition (MT2 [23]): 38.8% | inhibition (PBMC [24]): 95.8% | inhibition (MT2 [25]): 24% | inhibition (PBMC [26]): 25.7%
